We go through two compounds from ChEMBL document CHEMBL1123083, “Synthesis and antiherpetic activity of (S)-, (R)-, and (+/-)-9-[(2,3-dihydroxy-1-propoxy)methyl]guanine, linear isomers of 2'-nor-2'-deoxyguanosine” (J Med Chem, 1985).

In series [1] the test system is Human alphaherpesvirus 1. Description: Efficacy was evaluated against Oraficial HSV-1 infection in mice with lesions administered orally at dose 3.1 mg/kg per day; Total mice tested 10. The class given is ADME, organism-based. Set-up: route oral. As to conditions: mouse, in vivo, po. In a few lines: (§1)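 HSV-1 strain S inoculated in the orofacial area of mice as previously described. Half-daily doses given by gavage 8 h apart, starting 3 h after infection, for 7 days. On day 7 after infection, mice with lesions per group and average lesion score were recorded (95% confidence interval). Significance was judged against placebo-treated infected mice (p < 0.05).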

Series [2] has as its system Human alphaherpesvirus 1. Put plainly: Efficacy was evaluated against Systemic HSV-1 infection in mice at a daily dose of 12.5 mg/kg administered orally. The class given is ADME, organism-based. As to conditions: mouse, in vivo, po. Also noted: dose 12.5 mg/kg. In a few lines: (§2)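 Mixed-sex ICR/Ha mice (10–20 g) were infected intraperitoneally with 50–100 LD50 of HSV-1 Schooler. Oral dosing of 0.1 mL twice daily for 7 days began immediately after infection. Groups were of about 10 mice. Deaths were recorded daily for 15 days, giving survivors/total and mean survival time with 95% CI. Significance was judged against placebo-treated infected mice using transformed survival times.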

Series [3] has as its system Human alphaherpesvirus 1. Description: Efficacy was evaluated against Systemic HSV-1 infection in mice at a daily dose of 3.1 mg/kg administered orally. In kind it is ADME, organism-based. Set-up: dose 3.1 mg/kg. As to conditions: mouse, in vivo, po. In a few lines: as §2
For series [4], the system named is Human alphaherpesvirus 1. Put plainly: Efficacy was evaluated against Oraficial HSV-1 infection in mice with lesions administered orally at a dose 50 mg/kg per day. As to conditions: mouse, in vivo, po. Set-up: route oral. In kind it is ADME, organism-based. In a few lines:
as §1

In series [5] the test system is Human alphaherpesvirus 1. Put plainly: Efficacy was evaluated against Oraficial HSV-1 infection in mice with lesions administered orally at a dose 12.5 mg/kg per day. The class given is ADME, organism-based. Set-up: route oral. As to conditions: mouse, in vivo, po. In a few lines:
as §1

Series [6] concerns Human alphaherpesvirus 1. Description: Efficacy was evaluated against Oraficial HSV-1 infection in mice with lesions administered orally at a dose 12.5 mg/kg per day; Total mice tested 10. In kind it is organism-based. Set-up: route oral. As to conditions: mouse, in vivo, po. In a few lines:
as §1

Series [7] has as its system Human alphaherpesvirus 1. Description: Efficacy was evaluated against Oraficial HSV-1 infection in mice with lesions administered orally at a dose 50 mg/kg per day; Total mice tested 10. The class given is organism-based. Also noted: route oral. As to conditions: mouse, in vivo, po. In a few lines: as §1
For series [8], the system named is Human alphaherpesvirus 1. Description: Efficacy was evaluated against Oraficial HSV-1 infection in mice with lesions administered orally at a dose 3.1 mg/kg per day. In kind it is ADME, organism-based. Also noted: route oral. As to conditions: mouse, in vivo, po. In a few lines:
as §1

For series [9], the system named is Human alphaherpesvirus 1. Description: Efficacy was evaluated against Systemic HSV-1 infection in mice at a daily dose of 12.5 mg/kg administered orally; Total mice tested 10. In kind it is ADME, organism-based. Also noted: dose 12.5 mg/kg. As to conditions: mouse, in vivo, po. In a few lines: as §2
In series [10] the test system is Human alphaherpesvirus 1. Put plainly: Efficacy was evaluated against Systemic HSV-1 infection in mice at a daily dose of 3.1 mg/kg administered orally; Total mice tested 10. Also noted: dose 3.1 mg/kg. As to conditions: mouse, in vivo, po. In kind it is ADME, organism-based. In a few lines: as §2
Series [11] deals with Human alphaherpesvirus 1. Description: Efficacy was evaluated against Systemic HSV-1 infection in mice at a daily dose of 50 mg/kg administered orally; Total mice tested 10. The class given is organism-based. Set-up: dose 50 mg/kg. As to conditions: mouse, in vivo, po. In a few lines: as §2
The subject of series [12] is Human betaherpesvirus 5. Put plainly: In vitro anti viral activity tested against HCMV(AD169) virus on MRC-5 cell monolayers; 20-25. The class given is functional. As to conditions: Human betaherpesvirus 5, MRC5; read-out: ED50 (the source's name). In a few lines: (§3)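 MRC-5 monolayers were infected with HCMV AD169 for 1 h at 37 °C. Compound diluted in maintenance medium was then added and incubation continued for 7 days at 37 °C. Monolayers were stained and plaques counted. ED50 is the concentration reducing plaque number by 50%.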

The subject of series [13] is Human alphaherpesvirus 1. Description: Evaluated for DNA polymerase inhibition activity against herpes simplex virus-1 (HSV-1). In kind it is functional. In a few lines:
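Step II mixture supplied the phosphorylated test material. Step I: compound with HSV-1 thymidine kinase, 4 h, 37 °C. Step II: then HSV-1-infected HeLa crude extract plus GMP kinase, overnight, 30 °C. A 20 μL sample went to a 1 h, 37 °C DNA polymerase assay at pH 8 with activated salmon sperm DNA, 0.05 mM each dNTP ([³H]dTTP) and infected HeLa extract. (NH₄)₂SO₄ 0.1 M was present for the viral enzyme and omitted for the cellular polymerases. Read-out: TCA-precipitable radioactivity.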

Series [14] has as its system Human alphaherpesvirus 1. Description: In vitro anti viral activity tested against HSV-1(Schooler) virus on Rabbit kidney cell cultures; 1-3. The class given is functional. As to conditions: Human alphaherpesvirus 1, kidney; read-out: ED50 (the source's name). In a few lines:
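Confluent primary rabbit kidney monolayers were preincubated with serial drug dilutions in EMEM with 2% fetal calf serum and neomycin. They were then challenged with about 10 TCID50 of […] and incubated at 37 °C. Cytopathology was scored on day 5.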

Series [15] concerns Human alphaherpesvirus 2. Put plainly: In vitro anti viral activity tested against HSV-2(Curtis) virus on Rabbit kidney cell cultures; 1-3. The class given is functional. As to conditions: Human alphaherpesvirus 2, kidney; read-out: ED50 (the source's name). In a few lines:
(§4)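 Confluent primary rabbit kidney monolayers were preincubated with serial drug dilutions in EMEM with 2% fetal calf serum and neomycin. They were then challenged with about 10 TCID50 of HSV-1 Schooler or HSV-2 Curtis and incubated at 37 °C. Cytopathology was scored on day 5. ED50 is the concentration preventing cytopathology in half of the infected cultures.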

The subject of series [16] is Human alphaherpesvirus 1. Put plainly: Efficacy was evaluated against Systemic HSV-1 infection in mice at a daily dose of 50 mg/kg administered orally. In kind it is ADME, organism-based. Set-up: dose 50 mg/kg. As to conditions: mouse, in vivo, po. In a few lines: as §2
In series [17] the test system is DNA polymerase (Homo sapiens). Description: Evaluated for DNA polymerase inhibition activity against HeLa cells.
For series [18], the system named is Human alphaherpesvirus 1. Put plainly: Efficacy was evaluated against Systemic HSV-1 infection in mice at a daily dose of 0.8 mg/kg administered subcutaneously. As to conditions: mouse, in vivo, sc. Set-up: dose 0.8 mg/kg, route subcutaneous. In kind it is ADME, organism-based. In a few lines: (§5)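 ICR/Ha mice (10–20 g, mixed sex) were infected intraperitoneally with 50–100 LD50 of HSV-1 Schooler. Subcutaneous dosing of 0.1 mL twice daily for 4 days started immediately after infection. Groups were of about 10 mice. Survival was recorded daily for 15 days and reported as survivors/total and mean survival time (95% CI). Transformed survival times were compared with placebo-treated infected mice (p < 0.05).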

For a further series, the system named is Mus musculus. Description: Efficacy was evaluated against Systemic HSV-1 infection in mice at a daily dose of 12.5 mg/kg administered subcutaneously. The class given is ADME, organism-based. Set-up: dose 12.5 mg/kg, route subcutaneous. As to conditions: in vivo, sc. In a few lines: as §5
For series [19], the system named is Human alphaherpesvirus 1. Put plainly: Efficacy was evaluated against Systemic HSV-1 infection in mice at a daily dose of 3.1 mg/kg administered subcutaneously. As to conditions: mouse, in vivo, sc. In kind it is ADME, organism-based. Set-up: dose 3.1 mg/kg, route subcutaneous. In a few lines: as §5
In series [20] the test system is Human alphaherpesvirus 1. Description: Efficacy was evaluated against Systemic HSV-1 infection in mice at a daily dose of 0.8 mg/kg administered subcutaneously; Tested mice 10. The class given is organism-based. Set-up: dose 0.8 mg/kg, route subcutaneous. As to conditions: mouse, in vivo, sc. In a few lines:
as §5

Series [21] deals with Human alphaherpesvirus 1. Description: Efficacy was evaluated against Systemic HSV-1 infection in mice at a daily dose of 12.5 mg/kg administered subcutaneously; Tested mice 10. In kind it is organism-based. Set-up: dose 12.5 mg/kg, route subcutaneous. As to conditions: mouse, in vivo, sc. In a few lines: as §5
Series [22] concerns Human alphaherpesvirus 1. Description: Efficacy was evaluated against Systemic HSV-1 infection in mice at a daily dose of 3.1 mg/kg administered subcutaneously; Tested mice 10. The class given is ADME, organism-based. As to conditions: mouse, in vivo, sc. Set-up: dose 3.1 mg/kg, route subcutaneous. In a few lines:
as §5

Series [23] has as its system Human betaherpesvirus 5. Description: In vitro anti viral activity tested against HCMV(AD169) virus on MRC-5 cell monolayers; 0.4-1.6. The class given is functional. As to conditions: Human betaherpesvirus 5, MRC5; read-out: ED50 (the source's name). In a few lines:
as §3

Series [24] has as its system Human alphaherpesvirus 2. Description: In vitro anti viral activity tested against HSV-2(Curtis) virus on Rabbit kidney cell cultures; 3-6. The class given is functional. As to conditions: Human alphaherpesvirus 2, kidney; read-out: ED50 (the source's name). In a few lines:
as §4

The subject of another series is Human alphaherpesvirus 3. Description: In vitro anti viral activity tested against VZV(KMcC) virus on MRC-5 cell monolayers; 1-2. In kind it is functional. As to conditions: Human alphaherpesvirus 3, MRC5; read-out: ED50 (the source's name).

In brackets after ≈: the same amount, converted by molar mass.

`Nc1nc2c(ncn2COCCO)c(=O)[nH]1` [ACYCLOVIR]: the figures for the Mice with lesions in the series on Human alphaherpesvirus 1 [1], in the series on Human alphaherpesvirus 1 [6] and in the series with Human alphaherpesvirus 1 [7] were 10, 8 and 6, respectively. In addition, the Average survival in the series on Human alphaherpesvirus 1 [2] came to 7.6 days; in the series with Human alphaherpesvirus 1 [3] it was 6.5 days; with Human alphaherpesvirus 1 [16] it was 8.7 days. The Average lesion score in the series on Human alphaherpesvirus 1 [4] came out at 1.45; in the series on Human alphaherpesvirus 1 [5] it was 2.95; in the series with Human alphaherpesvirus 1 [8], 3.75. In addition, the Survivors in the series on Human alphaherpesvirus 1 [9] is 1; with Human alphaherpesvirus 1 [10] it was 0; in the series on Human alphaherpesvirus 1 [11], 2. In addition, the EC50 came to 20 µg/mL (≈ 88.8 µM) in the series on Human betaherpesvirus 5 [12], 1 µg/mL (≈ 4.44 µM) in the series on Human alphaherpesvirus 1 [14] and 1 µg/mL (≈ 4.44 µM) with Human alphaherpesvirus 2 [15]. The Inhibition in the series with Human alphaherpesvirus 1 [13] is 85%; in [17], 34%.
As to `Nc1nc2c(ncn2COC(CO)CO)c(=O)[nH]1` [GANCICLOVIR], the results for the Average survival in the series on Human alphaherpesvirus 1 [18], with Mus musculus and with Human alphaherpesvirus 1 [19] were 9.8 days, 14.6 days and 12.6 days, respectively. The Survivors turned out to be 3 in the series on Human alphaherpesvirus 1 [20], 7 in the series with Human alphaherpesvirus 1 [21] and 5 in the series with Human alphaherpesvirus 1 [22]. Moreover, the EC50 with Human betaherpesvirus 5 [23] was 0.4 µg/mL (≈ 1.57 µM); in the series with Human alphaherpesvirus 1 [14], 1 µg/mL (≈ 3.92 µM); in the series on Human alphaherpesvirus 2 [24] it was 3 µg/mL (≈ 11.8 µM); with Human alphaherpesvirus 3, 1 µg/mL (≈ 3.92 µM). The Inhibition was 55% in the series with Human alphaherpesvirus 1 [13] and 13% in series [17].
